Results taken from ChEMBL document CHEMBL5724801, “EUbOPEN Chemogenomics Library - Multiplex” (2024).
Where “and” joins values, the source holds several entries; their conditions need not be identical. Identical values can stand only once.

Key:
[1] = test system: Fibroblast; experiment: Multiplex assay against human fibroblast; type: toxicity, cell-based
In short: (§1)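 Cells were classed with CellPathfinder machine-learning gating, first as Hoechst high-intensity objects or normal cells, then (normal cells) as healthy, pyknosed or fragmented nuclei, and finally (pyknosed cells) as mitotic or apoptotic. Staining of live cells at seeding used Hoechst33342, BioTracker Green Microtubule Cytoskeleton Dye, MitoTracker Red and Annexin V Alexa Fluor 680, with imaging on a CQ1 microscope at 37°C and 5% CO2 after compound addition. Tubulin, mitochondrial-mass and membrane-permeability phenotypes are per cents of healthy-nucleus cells.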

[2] = test system: HEK-293T; experiment: Multiplex assay against HEK293T; type: toxicity, cell-based; details: human; in short: as §1
[3] = 12 h, 1 µM, compound concentration 1 uM
[4] = 12 h, 10 µM, compound concentration 10 uM
[5] = 24 h, 1 µM, compound concentration 1 uM
[6] = 24 h, 10 µM, compound concentration 10 uM
[7] = 48 h, 1 µM, compound concentration 1 uM
[8] = 48 h, 10 µM, compound concentration 10 uM

Question: Which results are given for `O=C(Nc1c[nH]nc1-c1nc2cc(CN3CCOCC3)ccc2[nH]1)NC1CC1` [AT-9283]?
Answer: Population Apoptotic (%) [1, 3]: 20% and 16.13%; Population Fragmented Nuclei (%) [1, 3]: 9.94% and 5.09%; Population Healthy Nuclei (%) [1, 3]: 62.43% and 80.56%; Population Hoechst High Intensity Objects (%) [1, 3]: 0%; Population Membrane Permeable-Phenotype (%) [1, 3]: 3.54% and 0.57%; Population Mitochondria Different-Phenotype (%) [1, 3]: 14.16% and 13.22%; Population Mitotic Cells (%) [1, 3]: 80% and 83.87%; Population Normal (%) [1, 3]: 100%; Population Pyknosed Nuclei (%) [1, 3]: 27.62% and 14.35%; Population Tubulin-Different-Phenotype (%) [1, 3]: 24.78% and 24.71%; Total Cell Count [1, 3]: 181 and 216; Population Apoptotic (%) [1, 4]: 30% and 36.21%; Population Fragmented Nuclei (%) [1, 4]: 25% and 12.87%; Population Healthy Nuclei (%) [1, 4]: 54.59% and 65.81%; Population Hoechst High Intensity Objects (%) [1, 4]: 0%; Population Membrane Permeable-Phenotype (%) [1, 4]: 19.63% and 13.41%; Population Mitochondria Different-Phenotype (%) [1, 4]: 14.02% and 18.44%; Population Mitotic Cells (%) [1, 4]: 70% and 63.79%; Population Normal (%) [1, 4]: 100%; Population Pyknosed Nuclei (%) [1, 4]: 20.41% and 21.32%; Population Tubulin-Different-Phenotype (%) [1, 4]: 36.45% and 41.34%; Total Cell Count [1, 4]: 196 and 272; Population Apoptotic (%) [1, 5]: 8.33% and 17.86%; Population Fragmented Nuclei (%) [1, 5]: 12.64% and 5.88%; Population Healthy Nuclei (%) [1, 5]: 67.58% and 68.78%; Population Hoechst High Intensity Objects (%) [1, 5]: 0%; Population Membrane Permeable-Phenotype (%) [1, 5]: 6.5% and 2.63%; Population Mitochondria Different-Phenotype (%) [1, 5]: 13.01% and 9.87%; Population Mitotic Cells (%) [1, 5]: 91.67% and 82.14%; Population Normal (%) [1, 5]: 100%; Population Pyknosed Nuclei (%) [1, 5]: 19.78% and 25.34%; Population Tubulin-Different-Phenotype (%) [1, 5]: 28.46% and 22.37%; Total Cell Count [1, 5]: 182 and 221; Population Apoptotic (%) [1, 6]: 38.98% and 73.44%; Population Fragmented Nuclei (%) [1, 6]: 21.08% and 15.35%; Population Healthy Nuclei (%) [1, 6]: 43.37% and 56.58%; Population Hoechst High Intensity Objects (%) [1, 6]: 0%; Population Membrane Permeable-Phenotype (%) [1, 6]: 23.61% and 16.28%; Population Mitochondria Different-Phenotype (%) [1, 6]: 16.67% and 18.6%; Population Mitotic Cells (%) [1, 6]: 61.02% and 26.56%; Population Normal (%) [1, 6]: 100%; Population Pyknosed Nuclei (%) [1, 6]: 35.54% and 28.07%; Population Tubulin-Different-Phenotype (%) [1, 6]: 38.89% and 57.36%; Total Cell Count [1, 6]: 166 and 228; Population Apoptotic (%) [1, 7]: 41.3% and 71.67%; Population Fragmented Nuclei (%) [1, 7]: 16.56% and 16.58%; Population Healthy Nuclei (%) [1, 7]: 54.14% and 51.34%; Population Hoechst High Intensity Objects (%) [1, 7]: 0%; Population Membrane Permeable-Phenotype (%) [1, 7]: 3.53% and 9.38%; Population Mitochondria Different-Phenotype (%) [1, 7]: 11.76% and 7.29%; Population Mitotic Cells (%) [1, 7]: 58.7% and 28.33%; Population Normal (%) [1, 7]: 100%; Population Pyknosed Nuclei (%) [1, 7]: 29.3% and 32.09%; Population Tubulin-Different-Phenotype (%) [1, 7]: 23.53% and 35.42%; Total Cell Count [1, 7]: 157 and 187; Population Apoptotic (%) [1, 8]: 43.48% and 91.01%; Population Fragmented Nuclei (%) [1, 8]: 26.71% and 24.14%; Population Healthy Nuclei (%) [1, 8]: 44.72% and 32.02%; Population Hoechst High Intensity Objects (%) [1, 8]: 0%; Population Membrane Permeable-Phenotype (%) [1, 8]: 12.5% and 29.23%; Population Mitochondria Different-Phenotype (%) [1, 8]: 18.06% and 23.08%; Population Normal (%) [1, 8]: 100%; Population Pyknosed Nuclei (%) [1, 8]: 28.57% and 43.84%; Population Tubulin-Different-Phenotype (%) [1, 8]: 27.78% and 72.31%; Total Cell Count [1, 8]: 161 and 203; Population Apoptotic (%) [2, 3]: 12.17% and 7.08%; Population Fragmented Nuclei (%) [2, 3]: 0.89% and 3.5%; Population Healthy Nuclei (%) [2, 3]: 48% and 17.48%; Population Hoechst High Intensity Objects (%) [2, 3]: 0%; Population Membrane Permeable-Phenotype (%) [2, 3]: 0.93% and 0%; Population Mitotic Cells (%) [2, 3]: 87.83% and 92.92%; Population Normal (%) [2, 3]: 100%; Population Pyknosed Nuclei (%) [2, 3]: 51.11% and 79.02%; Total Cell Count [2, 3]: 225 and 143; Population Apoptotic (%) [2, 4]: 9.66% and 13.57%; Population Fragmented Nuclei (%) [2, 4]: 1.6% and 0.63%; Population Healthy Nuclei (%) [2, 4]: 28% and 10.76%; Population Hoechst High Intensity Objects (%) [2, 4]: 0%; Population Membrane Permeable-Phenotype (%) [2, 4]: 0% and 11.76%; Population Mitotic Cells (%) [2, 4]: 90.34% and 86.43%; Population Normal (%) [2, 4]: 100%; Population Pyknosed Nuclei (%) [2, 4]: 70.4% and 88.61%; Population Tubulin-Different-Phenotype (%) [2, 4]: 20% and 35.29%; Total Cell Count [2, 4]: 250 and 158; Population Apoptotic (%) [2, 5]: 21.74% and 12.8%; Population Fragmented Nuclei (%) [2, 5]: 4.26% and 2.61%; Population Hoechst High Intensity Objects (%) [2, 5]: 0.35% and 0%; Population Membrane Permeable-Phenotype (%) [2, 5]: 0% and 4.17%; Population Mitochondria Different-Phenotype (%) [2, 5]: 18.06% and 0%; Population Mitotic Cells (%) [2, 5]: 78.26% and 87.2%; Population Normal (%) [2, 5]: 99.65% and 100%; Population Pyknosed Nuclei (%) [2, 5]: 40.78% and 81.7%; Population Tubulin-Different-Phenotype (%) [2, 5]: 17.42% and 16.67%
